Data: ChEMBL document CHEMBL3400013, “Synthesis and biological activity evaluation of hydrazone derivatives based on a Tröger's base skeleton” (Bioorg Med Chem, 2015)
Activity calls are given as the source filed them. The calls are words filed in the database; no cut-off is given here.

Assays:
[1] = system: A549; assay: Cytostatic activity against human A549 cells after 72 hrs by MTT assay; type: functional, cell-based; conditions: A549, 72 h
In short: (§1)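 Cells were seeded at 25,000–30,000 per well and pre-incubated for 24 h at 37°C in 5% CO2. Four-fold compound dilutions were added in duplicate and incubated for 72 h. MTT was added for 1–4 h, and formazan was dissolved in 10% aq SDS (pH 5.5) overnight at 37°C. OD was read at 540 nm. IC50 came from dose-response curves, mean ± SD of eight independent experiments.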

[2] = Metal chelating activity of the compound assessed as formation of Mn2+ complex by UV-vis spectrometry; type: physicochemical
[3] = system: Candida tropicalis; assay: Antifungal activity against Candida tropicalis up to 200 uM after 24 to 48 hrs by broth microdilution method; type: functional, organism-based
[4] = Metal chelating activity of the compound assessed as formation of Fe2+ complex by UV-vis spectrometry; type: physicochemical
[5] = system: Nucleic Acid; assay: Binding affinity to DNA (unknown origin) assessed as DNA intercalation by UV-visible spectrophotometry in presence of Cu2+; type: nucleic-acid assay
[6] = Metal chelating activity of the compound assessed as formation of Fe3+ complex by UV-vis spectrometry; type: physicochemical
[7] = system: Staphylococcus aureus; assay: Antimicrobial activity against methicillin-resistant Staphylococcus aureus MRSA 4591 up to 200 uM after 24 to 48 hrs by broth microdilution method; type: functional, organism-based
[8] = system: BJ; assay: Selectivity index, ratio of IC50 for human BJ cells to IC50 for human K562-TAX cells; type: functional
[9] = system: BJ; assay: Selectivity index, ratio of IC50 for human BJ cells to IC50 for human CEM-DNR cells; type: functional
[10] = system: Enterococcus faecalis; assay: Antimicrobial activity against Enterococcus faecalis CCM 4224 up to 200 uM after 24 to 48 hrs by broth microdilution method; type: functional, organism-based
[11] = system: K562; assay: Selectivity index, ratio of IC50 for human MRC5 cells to IC50 for human K562 cells; type: functional
[12] = Cytostatic activity against human K562-TAX cells after 72 hrs by MTT assay; type: functional, cell-based; in short: as §1
[13] = system: Nucleic Acid; assay: Binding affinity to DNA (unknown origin) assessed as DNA intercalation by UV-visible spectrophotometry in presence of Fe3+; type: nucleic-acid assay
[14] = system: BJ; assay: Selectivity index, ratio of IC50 for human BJ cells to IC50 for human CCRF-CEM cells; type: functional; conditions: pooled result: one value given for 2 cell lines, strains, targets or settings
[15] = system: HCT-116; assay: Selectivity index, ratio of IC50 for human MRC5 cells to IC50 for human HCT116 cells; type: functional
[16] = system: Nucleic Acid; assay: Binding affinity to DNA (unknown origin) assessed as DNA intercalation by UV-visible spectrophotometry in presence of Zn2+; type: nucleic-acid assay
[17] = system: A549; assay: Selectivity index, ratio of IC50 for human MRC5 cells to IC50 for human A549 cells; type: functional
[18] = system: BJ; assay: Selectivity index, ratio of IC50 for human BJ cells to IC50 for human K562 cells; type: functional
[19] = Metal chelating activity of the compound assessed as formation of Ca2+ complex by UV-vis spectrometry; type: physicochemical
[20] = Cytostatic activity against human p53-/- HCT116 cells after 72 hrs by MTT assay; type: functional, cell-based; conditions: HCT-116, 72 h; in short: as §1
[21] = system: MRC5; assay: Selectivity index, ratio of IC50 for human MRC5 cells to IC50 for human K562-TAX cells; type: functional
[22] = system: Escherichia coli; assay: Antimicrobial activity against Escherichia coli CCM 3954 up to 200 uM after 24 to 48 hrs by broth microdilution method; type: functional, organism-based
[23] = Metal chelating activity of the compound assessed as formation of Ni2+ complex by UV-vis spectrometry; type: physicochemical
[24] = system: Pseudomonas aeruginosa; assay: Antimicrobial activity against multidrug-resistant Pseudomonas aeruginosa A/16575 up to 200 uM after 24 to 48 hrs by broth microdilution method; type: functional, organism-based
[25] = system: Pichia kudriavzevii; assay: Antifungal activity against Candida crusei up to 200 uM after 24 to 48 hrs by broth microdilution method; type: functional, organism-based
[26] = system: Staphylococcus aureus; assay: Antimicrobial activity against Staphylococcus aureus CCM 3953 up to 200 uM after 24 to 48 hrs by broth microdilution method; type: functional, organism-based
[27] = system: Nucleic Acid; assay: Binding affinity to DNA (unknown origin) assessed as DNA intercalation by UV-visible spectrophotometry; type: nucleic-acid assay
[28] = Metal chelating activity of the compound assessed as formation of Mg2+ complex by UV-vis spectrometry; type: physicochemical
[29] = Metal chelating activity of the compound assessed as formation of Cu2+ complex by UV-vis spectrometry; type: physicochemical
[30] = system: Escherichia coli; assay: Antimicrobial activity against multidrug-resistant Escherichia coli C/16702 up to 200 uM after 24 to 48 hrs by broth microdilution method; type: functional, organism-based
[31] = Metal chelating activity of the compound assessed as formation of Cr3+ complex by UV-vis spectrometry; type: physicochemical
[32] = Metal chelating activity of the compound assessed as formation of Co2+ complex by UV-vis spectrometry; type: physicochemical
[33] = Metal chelating activity of the compound assessed as formation of Zn2+ complex by UV-vis spectrometry; type: physicochemical
[34] = system: BJ; assay: Cytostatic activity against human BJ cells after 72 hrs by MTT assay; type: ADME, cell-based; in short: as §1
[35] = system: CEM-DNR; assay: Selectivity index, ratio of IC50 for human MRC5 cells to IC50 for human CEM-DNR cells; type: functional
[36] = system: Nucleic Acid; assay: Binding affinity to DNA (unknown origin) assessed as DNA intercalation by UV-visible spectrophotometry in presence of Ni2+; type: nucleic-acid assay
[37] = system: CCRF-CEM; assay: Cytostatic activity against human CCRF-CEM cells after 72 hrs by MTT assay; type: functional, cell-based; in short: as §1
[38] = system: Candida albicans; assay: Antifungal activity against Candida albicans up to 200 uM after 24 to 48 hrs by broth microdilution method; type: functional, organism-based
[39] = Cytostatic activity against human CEM-DNR cells after 72 hrs by MTT assay; type: functional, cell-based; in short: as §1
[40] = system: BJ; assay: Selectivity index, ratio of IC50 for human BJ cells to IC50 for human HCT116 cells; type: functional
[41] = system: Nucleic Acid; assay: Binding affinity to DNA (unknown origin) assessed as DNA intercalation by UV-visible spectrophotometry in presence of Co2+; type: nucleic-acid assay
[42] = system: HCT-116; assay: Selectivity index, ratio of IC50 for human MRC5 cells to IC50 for human p53-/- HCT116 cells; type: functional
[43] = system: MRC5; assay: Cytostatic activity against human MRC5 cells after 72 hrs by MTT assay; type: ADME, cell-based; conditions: MRC5, 72 h; in short: as §1
[44] = system: BJ; assay: Selectivity index, ratio of IC50 for human BJ cells to IC50 for human p53-/- HCT116 cells; type: functional
[45] = system: Candida parapsilosis; assay: Antifungal activity against Candida parapsilosis up to 200 uM after 24 to 48 hrs by broth microdilution method; type: functional, organism-based
[46] = system: Pseudomonas aeruginosa; assay: Antimicrobial activity against Pseudomonas aeruginosa CCM 395 up to 200 uM after 24 to 48 hrs by broth microdilution method; type: functional, organism-based
[47] = system: A549; assay: Selectivity index, ratio of IC50 for human BJ cells to IC50 for human A549 cells; type: functional
[48] = system: Staphylococcus haemolyticus; assay: Antimicrobial activity against methicillin-resistant Staphylococcus haemolyticus A1/16568 up to 200 uM after 24 to 48 hrs by broth microdilution method; type: functional, organism-based
[49] = Cytostatic activity against human HCT116 cells after 72 hrs by MTT assay; type: functional, cell-based; conditions: HCT-116, 72 h; in short: as §1
[50] = system: K562; assay: Cytostatic activity against human K562 cells after 72 hrs by MTT assay; type: functional, cell-based; conditions: K562, 72 h; in short: as §1

O=C(N/N=C/c1cc(Cl)ccc1O)c1ccc2c3c(ccc2c1)N1Cc2c(ccc4cc(C(=O)N/N=C/c5cc(Cl)ccc5O)ccc24)N(C3)C1
IC50 [1]: > 100 µM | Activity [2]: Not Active | Activity [3]: inactive | Activity [4]: Not Active | Activity [5]: Active | Activity [6]: Active | Activity [7]: inactive | Ratio IC50 [8]: 1 | Ratio IC50 [9]: 1 | Activity [10]: inactive | Ratio IC50 [11]: 1 | IC50 [12]: > 100 µM | Activity [13]: Active | Ratio IC50 [14]: 2.4 | Ratio IC50 [15]: 1 | Activity [16]: Active | Ratio IC50 [17]: 1 | Ratio IC50 [18]: 1 | Activity [19]: Not Active | IC50 [20]: > 100 µM | Ratio IC50 [21]: 1 | Activity [22]: inactive | Activity [23]: Active | Activity [24]: inactive | Activity [25]: inactive | Activity [26]: inactive | Activity [27]: inactive | Activity [28]: Not Active | Activity [29]: Active | Activity [30]: inactive | Activity [31]: Not Active | Activity [32]: Active | Activity [33]: Active | IC50 [34]: > 100 µM | Ratio IC50 [35]: 1 | Activity [36]: Active | IC50 [37]: 42.1 µM | Activity [38]: inactive | IC50 [39]: > 100 µM | Ratio IC50 [40]: 1 | Activity [41]: Active | Ratio IC50 [42]: 1 | IC50 [43]: > 100 µM | Ratio IC50 [44]: 1 | Activity [45]: inactive | Activity [46]: inactive | Ratio IC50 [47]: 1 | Activity [48]: inactive | IC50 [49]: > 100 µM | IC50 [50]: > 100 µM

COc1cccnc1/C=N/NC(=O)c1ccc2c3c(ccc2c1)N1Cc2c(ccc4cc(C(=O)N/N=C/c5ncccc5OC)ccc24)N(C3)C1
IC50 [1]: > 100 µM | Activity [2]: Not Active | Activity [3]: inactive | Activity [4]: Not Active | Activity [5]: Active | Activity [6]: Active | Activity [7]: inactive | Ratio IC50 [8]: 34.1 | Ratio IC50 [9]: 14.9 | Activity [10]: inactive | Ratio IC50 [11]: 1.8 | IC50 [12]: 2.93 µM | Activity [13]: Active | Ratio IC50 [14]: 2.7 | Ratio IC50 [15]: 1.2 | Activity [16]: Active | Ratio IC50 [17]: 1 | Ratio IC50 [18]: 1.8 | Activity [19]: Not Active | IC50 [20]: > 100 µM | Ratio IC50 [21]: 34.1 | Activity [22]: inactive | Activity [23]: Active | Activity [24]: inactive | Activity [25]: inactive | Activity [26]: inactive | Activity [27]: inactive | Activity [28]: Not Active | Activity [29]: Active | Activity [30]: inactive | Activity [31]: Not Active | Activity [32]: Active | Activity [33]: Active | IC50 [34]: > 100 µM | Ratio IC50 [35]: 14.9 | Activity [36]: Active | IC50 [37]: 36.6 µM | Activity [38]: inactive | IC50 [39]: 6.71 µM | Ratio IC50 [40]: 1.2 | Activity [41]: Active | Ratio IC50 [42]: 1 | IC50 [43]: > 100 µM | Ratio IC50 [44]: 1 | Activity [45]: inactive | Activity [46]: inactive | Ratio IC50 [47]: 1 | Activity [48]: inactive | IC50 [49]: 85.7 µM | IC50 [50]: 55.6 µM

O=C(N/N=C/c1cc([N+](=O)[O-])ccc1O)c1ccc2c3c(ccc2c1)N1Cc2c(ccc4cc(C(=O)N/N=C/c5cc([N+](=O)[O-])ccc5O)ccc24)N(C3)C1
IC50 [1]: > 100 µM | Activity [2]: Not Active | Activity [3]: inactive | Activity [4]: Not Active | Activity [5]: Active | Activity [6]: Active | Activity [7]: inactive | Ratio IC50 [8]: 0.9 | Ratio IC50 [9]: 0.9 | Activity [10]: inactive | Ratio IC50 [11]: 0.9 | IC50 [12]: > 100 µM | Activity [13]: Active | Ratio IC50 [14]: 0.9 | Ratio IC50 [15]: 0.9 | Activity [16]: Active | Ratio IC50 [17]: 0.9 | Ratio IC50 [18]: 0.9 | Activity [19]: Not Active | IC50 [20]: > 100 µM | Ratio IC50 [21]: 0.9 | Activity [22]: inactive | Activity [23]: Active | Activity [24]: inactive | Activity [25]: inactive | Activity [26]: inactive | Activity [27]: inactive | Activity [28]: Not Active | Activity [29]: Active | Activity [30]: inactive | Activity [31]: Not Active | Activity [32]: Active | Activity [33]: Active | IC50 [34]: > 100 µM | Ratio IC50 [35]: 0.9 | Activity [36]: Active | IC50 [37]: > 100 µM | Activity [38]: inactive | IC50 [39]: > 100 µM | Ratio IC50 [40]: 0.9 | Activity [41]: Active | Ratio IC50 [42]: 0.9 | IC50 [43]: 88.8 µM | Ratio IC50 [44]: 0.9 | Activity [45]: inactive | Activity [46]: inactive | Ratio IC50 [47]: 0.9 | Activity [48]: inactive | IC50 [49]: > 100 µM | IC50 [50]: > 100 µM
